Among the data in ChEMBL document CHEMBL1135931, “Rational design, synthesis, and biological activity of novel conformationally restricted vitamin D analogues, (22R)- and (22S)-22-ethyl-1,25-dihydroxy-23,24-didehydro-24a,24b-dihomo-20-epivitamin D(3)” (2002) are Activity values, retold here.

In one test the test system is C3H 10T1/2. Put plainly: Cells were harvested and were assayed for luciferase and -galactosidase activities (Transcriptional activity). The test is classed as functional, Mus musculus. In short, it runs like this:
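10T1/2 cells in DMEM with 10% charcoal-stripped FBS, 37 °C, 5% CO2; calcium-phosphate transfection 12 h with SPP×3-TK-LUC reporter, pCMX-β-GAL internal control, pUC18 carrier. Ligand 10^-11 to 10^-7 M for 48 h; luciferase normalized to β-galactosidase, duplicate points. Relative activity taken at ED50, as percent of 1,25-(OH)2D3.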

The test system of a further test is HL-60. The test can be described thus: Differentiation activity of human promyelocytic leukemia cells (HL-60) determined by an NBT reduction assay method. The test is classed as functional.
In the next test the test system is Rattus norvegicus. The test can be described thus: Calcemic activity (in vivo bone calcium mobilization) was measured by the rise in serum calcium in vitamin D and Ca deficient rats by colorimetric assay. The class given is functional. Also noted: concentration or dose not given beside the values. Summed up:
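Weanling male rats on vitamin D-deficient low-calcium diet (0.03% Ca, 0.6% P) for 3 weeks; single intravenous dose of 1 μg analogue in ethanol (50 μL) or vehicle alone. Serum calcium read colorimetrically (o-cresolphthalein complexone) at 0, 6, 12, 24 and 48 h post-dose; activity expressed as percent of 1,25-(OH)2D3.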

In test [1] the target is T1, Vitamin D3 receptor (Bos taurus) (UniProt Q28037).
T1 sequence (whole entry): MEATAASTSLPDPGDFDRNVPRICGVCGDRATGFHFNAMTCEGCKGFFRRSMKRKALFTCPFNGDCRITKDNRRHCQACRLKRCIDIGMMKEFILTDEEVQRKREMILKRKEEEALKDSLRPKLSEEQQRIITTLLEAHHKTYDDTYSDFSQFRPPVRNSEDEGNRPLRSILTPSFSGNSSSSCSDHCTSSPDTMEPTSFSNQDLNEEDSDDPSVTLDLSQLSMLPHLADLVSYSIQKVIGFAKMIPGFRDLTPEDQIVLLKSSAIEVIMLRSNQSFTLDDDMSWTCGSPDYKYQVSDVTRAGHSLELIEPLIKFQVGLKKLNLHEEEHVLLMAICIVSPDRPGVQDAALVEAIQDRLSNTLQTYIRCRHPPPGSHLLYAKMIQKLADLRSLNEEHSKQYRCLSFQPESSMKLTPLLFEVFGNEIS
Put plainly: Relative affinity for bovine thymus Vitamin D3 receptor (VDR). In short, it runs like this: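 Bovine thymus VDR in 0.05 M phosphate pH 7.4, 0.3 M KCl, 5 mM DTT; incubated with 0.1 nM [3H]-1,25-(OH)2D3 plus graded analogue, 19 h at 4 °C. Dextran-coated charcoal separation 20 min at 4 °C, centrifuge 1000g 10 min, supernatant counted; duplicate. Relative affinity at 50% displacement, as percent of 1,25-(OH)2D3.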

SMILES strings stand for the structures.

On to `C=C1/C(=C\C=C2/CCC[C@]3(C)[C@@H]([C@@H](C)[C@@H](C)CCC(C)(C)O)CC[C@@H]23)C[C@@H](O)C[C@@H]1O`, for which the Activity was 3% in the test on C3H 10T1/2, 8% in the test on HL-60, 5% in the test with Rattus norvegicus and 0.4% in test [1].

With `C=C1/C(=C\C=C2/CCC[C@]3(C)[C@@H]([C@@H](C)[C@H](C)CCC(C)(C)O)CC[C@@H]23)C[C@@H](O)C[C@@H]1O`, the Activity in the test with C3H 10T1/2 was 10000%; in the test with HL-60, 12000%; with Rattus norvegicus, 220%; in test [1], 1100%.

As to `C=C1/C(=C\C=C2/CCC[C@]3(C)[C@@H]([C@@H](C)[C@H](/C=C/CCC(C)(C)O)CC)CC[C@@H]23)C[C@@H](O)C[C@@H]1O`, the Activity with C3H 10T1/2 was 33%; in the test with HL-60 it was 77%; in the test with Rattus norvegicus, 38%; in test [1], 0.2%.

`C=C1/C(=C\C=C2/CCC[C@]3(C)[C@@H]([C@H](C)CCCC(C)(C)O)CC[C@@H]23)C[C@@H](O)C[C@@H]1O` [CALCITRIOL]: the Activity (in the test with C3H 10T1/2; in the test on HL-60; with Rattus norvegicus; in test [1]) was 100% each time.

In the case of `C=C1/C(=C\C=C2/CCC[C@]3(C)[C@@H]([C@@H](C)[C@@H](/C=C/CCC(C)(C)O)CC)CC[C@@H]23)C[C@@H](O)C[C@@H]1O`, the Activity in the test on C3H 10T1/2 was 2500%; in the test on HL-60 it was 9800%; in the test with Rattus norvegicus it was 140%; in test [1], 14%.
